# Source: PubChem (several laboratories)
# In the library only some 2.5% were active in any assay of this set; here they are far more common.
# Exocytosis inh: blocks lytic granule exocytosis | TALL-104 LAMP-1 surface exposure, flow cytometry; cells stimulated with thapsigargin and PMA | inhibition, % at 10 µM | 360,000 tested, 0.66% active;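 active = inhibition above about 55%, limit read from the data; inconclusive = no clear call, values can overlap the other calls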
# MC4R ag barr: human MC4R agonism via beta-arrestin; AID 540308; U2OS MC4R beta-arrestin complementation, luminescence; percent of melanotan II response, DMSO zero; activation, % at 8.9 µM; 360,000 tested, 0.98% active; P32245;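 active = activation above a per-plate cutoff, the mean activation of sample wells on that plate plus 3 SD, cut at about 8% in these data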
# sPLA2-III inh: Blocks human group III sPLA2 activity; QFRET BODIPY PC-A2 liposome hydrolysis, fluorescence; inhibition, % at 12.2 µM; 370,000 tested, 0.56% active; AID 743126;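 active = inhibition above mean plus 3 SD of compounds lying within the high and low control bounds, cut at about 19% in these data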;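 also: 0% = median of test compound wells and 100% = no enzyme DMSO wells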
# NTR1 ag: NTR1 (human) agonism; P30989; NTR1-U2OS beta-arrestin-GFP spot imaging, agonist mode; activation, % at 20 µM; 330,000 tested, 0.17% active; AID 493036;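 active = activation at or above 40% of the spot to cytoplasm intensity ratio, with at least 20 cells analyzed; inconclusive = wells under 20 cells, flagged as cytotoxic or low count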;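 also: 0% = DMSO without peptide and 100% = 100 nM NTR1 peptide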
# Target sequence (P30989 whole entry, looked up): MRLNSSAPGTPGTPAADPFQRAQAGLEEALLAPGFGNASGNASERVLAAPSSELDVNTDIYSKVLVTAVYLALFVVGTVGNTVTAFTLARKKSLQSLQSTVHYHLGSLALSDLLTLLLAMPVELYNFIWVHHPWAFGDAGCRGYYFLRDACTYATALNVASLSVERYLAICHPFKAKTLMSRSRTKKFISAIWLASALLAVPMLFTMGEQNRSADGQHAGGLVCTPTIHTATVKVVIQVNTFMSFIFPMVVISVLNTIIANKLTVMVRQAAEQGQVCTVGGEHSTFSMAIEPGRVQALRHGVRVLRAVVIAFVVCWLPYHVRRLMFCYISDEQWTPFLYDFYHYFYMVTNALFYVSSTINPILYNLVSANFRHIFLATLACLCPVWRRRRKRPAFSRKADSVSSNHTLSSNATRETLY
# Bfl-1 A1 inh: inhibitors of the anti-apoptotic protein A1, read as caspase activation. MEF A1-2A-BIM cells, Caspase-Glo 3/7 luminescence, 3 h; percent of clofoctol response, vehicle zero. caspase activation, % (test concentration not listed). 330,000 tested, 0.066% active. AID 2462;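 active = over half of replicate activation scores above 10%, or exactly half above 10 with the replicate mean above 10; inconclusive = replicate mean below 10 yet half the replicates above 10; inactive = over half of replicates below 10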
# MC4R antagonist: blocks human MC4R cAMP signaling | MC4R-expressing cells, MTII-stimulated cAMP, LANCE TR-FRET | inhibition, % at 6.5 µM | 360,000 tested, 0.48% active | AID 540295;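 active = inhibition above its plate's cutoff, the mean of tested wells on that plate plus 3 SD, cut at about 29% in these data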;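 also: 0% = Melanotan II alone and 100% = Melanotan II plus saturating MCL0020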
#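 Material: U2OS-MC4R stable cell line | Reagent: Melanotan II challenge after compound preincubation | Doses: One concentration, 6.5 µM nominal | Incubation: 30-min compound preincubation, 1-h Melanotan II challenge, 1-h detection, room temperature | Signal: TR-FRET cAMP assay | Replicates: One well per compound, no replicates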
# MC4R barr ag: human MC4R beta-arrestin agonism confirmation. shares compounds with MC4R ag barr. U2OS MC4R beta-arrestin recruitment, luminescence; scaled DMSO 0%, Melanotan II 100%. activation, % at 8.9 µM. 2,400 tested, 31% active. AID 602192;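 active = mean activation across replicates above the hit cutoff set in the earlier primary screen, cut at about 8% in these data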
# MOR-DOR barr ag: activates mu-delta opioid heterodimer, MC4R agonist counter-screen | shares compounds with MC4R ag barr | U2OS PathHunter beta-arrestin, beta-gal luminescence; percent of deltorphin B response, DMSO zero | activation, % at 9.2 µM | 2,400 tested, 5.8% active;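 active = mean activation across replicates exceeds the hit threshold derived in the earlier primary screen, cut at about 18% in these data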;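 also: 100% = deltorphin B at 0.9 µM final and 0% = DMSO alone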
# An asterisk follows results filed as active; ? = inconclusive; · = no result shown.
SMILES,Exocytosis inh,MC4R ag barr,sPLA2-III inh,NTR1 ag,Bfl-1 A1 inh,MC4R antagonist,MC4R barr ag,MOR-DOR barr ag
Cn1cccc1/C=N/NC(=O)Cc1ccccc1,1,-3,-2,2,0,-2,·,·
O=C(CCl)NC(Cc1ccccc1)C(=O)OCC(=O)c1ccc(-c2ccccc2)cc1 (stereo unspecified),-4,14*,-8,·,·,10,2,6
COc1ccc(CCNC(=O)COc2ccc(-c3ccc(C#N)cc3)cc2)cc1,1,19*,-2,-1,0,1,8,28*
CC1(C)C[C@H](O)[C@]2(CO)[C@H](O)C[C@]3(C)C(=CCC4[C@@]5(C)CC[C@H](O)C(C)(C)C5CC[C@]43C)[C@@H]2C1 (stereo partly specified),-5,19*,-13,8,14*,18,25*,21*
COc1ccc(-c2ccc(SCC(=O)Nc3nccs3)nn2)cc1OC,-3,11*,-2,1,-1,3,3,2
Cc1ccccc1NC(=O)C[C@H]1CC[C@H]2[C@@H](COc3ccc(NC(=O)Nc4ccccc4)cc3C(=O)N2C)O1,·,·,-18,·,·,·,·,·
Cn1cccc1C=NNC(=O)c1cc(-c2ccc(Cl)cc2)n[nH]1,·,·,8,·,·,·,·,·
COc1ccc(-c2ccc(C#N)c(SCC(=O)NCc3ccco3)n2)cc1OC,2,16*,3,0,0,-4,-1,7
COc1cccc(C=NNc2nc3ccccc3s2)c1OC,0,22*,-3,·,·,-4,3,8
COc1ccc(S(=O)(=O)N2CCOCC2)cc1NC(=O)c1ccccc1-c1ccc(C(F)(F)F)cc1,0,10*,3,2,0,18,0,2
O=C1C2CCc3ccccc3C2N1c1ccccc1 (stereo unspecified),2,0,5,-1,0,-1,·,·
Oc1ccccc1/C=N/Nc1ccccc1,-2,6,-5,6,-5,20,·,·
COc1ccc(C=C2SC(=S)N(CCCN3CCOCC3)C2=O)c(OC)c1,-2,15*,-8,·,·,7,5,21*
COc1ccc2sc(N(CCCN(C)C)C(=O)c3nc4ccccc4s3)nc2c1,-3,12*,-5,-1,-1,-10,8.3*,10
O=C(CC(=O)Nc1ccc(Cl)cc1Cl)Nc1ccc(Cl)cc1Cl,-11,11*,-9,-1,-1,6,3,3
CCc1cc(C(=O)Cc2cnn(-c3ccccc3)c2)c(O)cc1O,0,22*,-40,10,-1,-7,8,5
Cc1ccccc1NC(=O)NNC(=O)c1ccc2ccccc2c1,-4,-2,1,0,2,1,·,·
O=C(O)CCNc1ccc(NCCC(=O)O)c2c1C(=O)c1ccccc1C2=O,7,-2,13,-2,0,-31,·,·
COc1ccc(CNC(=S)Nc2ccc(-c3ccccc3)cc2)cc1,3,13*,-1,4,0,-4,4,8
O=C(c1ccc(COc2ccc(Br)cc2)o1)N1N=C(C(F)F)CC1(O)C(F)F (stereo unspecified),-3,11*,-15,10,0,7,22*,14
Cc1ccc(NC(=O)CN2C(=O)NC3(CCCCC3)C2=O)cc1S(=O)(=O)N1CCOCC1,6,-1,0,2,1,13,·,·
C#CCn1c(=NC(=O)c2cccs2)sc2cccc(OCC)c21,-6,24*,1,7,1,19,4,2
O=C(CCl)N(Cc1ccccc1)c1ccccc1,-2,20*,3,-1,0,0,15*,18*
COC(=O)[C@]12C[C@H](CC(=O)N3CCCC3)C(=O)N(CCc3ccc(OC)c(OC)c3)C1=C[C@H](C1CCCC1)O[C@@H]2C,·,·,8,·,·,·,·,·
CCc1cc(-c2[nH]ncc2-c2ccc3c(c2)OCO3)c(O)cc1O,12,19*,-40,21,-1,-2,6,7
SMILES,Exocytosis inh,MC4R ag barr,sPLA2-III inh,NTR1 ag,Bfl-1 A1 inh,MC4R antagonist,MC4R barr ag,MOR-DOR barr ag
O=C(C1CCN(S(=O)(=O)c2ccccc2)CC1)N1CCCCCC1,-3,0,0,0,1,-1,·,·
C[N+](C)(C)CC/C=C1/c2ccccc2CSc2ccccc21,1,-1,4,0,1,11,·,·
Cc1cccc(-c2cccc3c4c([nH]c23)[C@@H]2C[C@H](N(C)C(=O)c3ccco3)[C@H]([C@H](C)O)C(=O)N2CC4)c1,·,·,-42,·,·,·,·,·
O=C(CSc1nnc(-c2cccs2)n1-c1ccccc1)Nc1ccccc1,0,11*,-5,4,2,22,2,7
O=C(CSc1nc(Cc2ccccc2)nc2ccccc12)Nc1ccc2c(c1)OCCO2,24,14*,-3,8,1,-1,1,3
Cc1cc(C(=O)N/N=C/c2cc(Br)ccc2OC(=O)c2ccccc2Cl)n[nH]1,-1,-3,-12,0,1,10,·,·
CN(C)CCNC(=O)c1cccc(-c2cnc3c(NC=O)cc(-c4cc(F)c(F)c(F)c4)cn23)c1,-18,8,1,·,·,-3,·,·
O=C(Nc1cc(S(=O)(=O)N2CCCCCC2)ccc1OCC(F)(F)F)c1cnccn1,-10,10*,-2,7,1,8,-1,3
COCc1cc(CN2CCCC(C(=O)Nc3cccc(-n4cnnn4)c3)C2)ccc1OC (stereo unspecified),-10,1,-3,0,1,13,·,·
Cc1ccc(NC(=O)c2ccc(NCCc3ccccc3)c([N+](=O)[O-])c2)cc1F,1,3,3,8,-1,20,·,·
Cc1cccc(C)c1OCC(=O)OC/C(O)=C(\C#N)c1nc2ccccc2[nH]1,-1,21*,-19,5,0,3,5,8
COC(=O)[C@]12C=CCN1[C@@H](c1ccc(C(F)(F)F)cc1)c1c(c3ccccc3n1S(=O)(=O)c1ccc(C)cc1)C2,·,·,9,·,·,·,·,·
COc1ccc(OCC(O)CN2CCN(c3ccc(Cl)cc3)CC2)cc1 (stereo unspecified),4,11*,11,-1,-1,4,3,7
O=C(COC(=O)/C=C/c1ccc(F)cc1)NC(=O)NCc1ccccc1,4,-1,8,·,·,18,·,·
O=C(Nc1ccc(S(=O)(=O)Nc2ccccc2)cc1)C1COc2ccccc2O1 (stereo unspecified),-1,2,-43,7,0,-1,·,·
O=c1cc(/C=C/c2ccccc2)oc2c1ccc1ccccc12,18,29*,0,26,0,6,16*,4
Cc1nc(NC(=O)c2ccco2)sc1-c1csc(Nc2ccc(Cl)cc2)n1,15,10*,2,0,-1,21,9.1*,5
